ChEMBL document CHEMBL4321838, “Drug Design Targeting T-Cell Factor-Driven Epithelial-Mesenchymal Transition as a Therapeutic Strategy for Colorectal Cancer” (J Med Chem, 2019)

Key:
[1] = biological target: DNA topoisomerase 2-alpha (Homo sapiens, UniProt P11388); test: Inhibition of human topoisomerase 2alpha mediated decatenation at 30 uM using kDNA as susbtrate preincubated for 20 mins followed by substrate and ATP addition and measured after 1 hr by ethidium bromide staining based gel electrophoresis method relative to control
Procedure, shortened: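 Human TOP2A (3 U) preincubated 20 min at 37 °C with compound at 30 μM in 1.2% DMSO. Reaction started with 2 mM ATP and 35 ng kDNA and run 1 h at 37 °C. Products resolved on 0.8% agarose in TBE with 0.2 μg/mL ethidium bromide; decatenated bands compared with vehicle.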

[2] = Metabolic stability in CD-1 mouse inactive microsomes incubated for 1 hr by LC-MS/MS analysis; format: ADME, Microsome
[3] = Drug metabolism in CD-1 mouse active microsomes assessed as metabolite formation at rate of first-order kinetics by LC-MS/MS analysis; format: ADME, Microsome
[4] = Drug metabolism in CD-1 mouse active microsomes assessed as metabolite formation at rate of biphasic kinetics by LC-MS/MS analysis; format: ADME, Microsome
[5] = compound: COc1cc(NC(C)=O)c(O)c2nccc(-c3ccccc3NC(=O)c3ccccc3)c12; test: (§1) Competitive inhibition of human topoisomerase 2alpha ATPase activity assessed as Vmax for ATP hydrolysis with DNA relaxation at 10 uM using supercoiled plasmid DNA as susbtrate after 1 hr by malachite green assay/Michelis-Menten kinetics analysis (reference value: 0.652 to 0.6529 pmol/s)
[6] = compound: Cn1ccc2c(c1=O)C(=O)c1nccc3c1c-2nc1ccccc13; test: as §1
[7] = compound: COc1cc(NC(C)=O)c(O)c2nccc(-c3ccccc3NC(=O)c3ccccc3)c12; test: (§2) Competitive inhibition of human topoisomerase 2alpha ATPase activity assessed as Km for ATP hydrolysis with DNA relaxation at 10 uM using supercoiled plasmid DNA as susbtrate after 1 hr by malachite green assay/Michelis-Menten kinetics analysis (reference value: 317.8 to 350.1 microM)
[8] = compound: Cn1ccc2c(c1=O)C(=O)c1nccc3c1c-2nc1ccccc13; test: as §2
[9] = compound: Cn1ccc2c(c1=O)C(=O)c1nccc3c1c-2nc1ccccc13; test: Competitive inhibition of human topoisomerase 2alpha ATPase activity assessed as Vmax for ATP hydrolysis with DNA relaxation at 20 uM using supercoiled plasmid DNA as susbtrate after 1 hr by malachite green assay/Michelis-Menten kinetics analysis (reference value: 0.652 to 0.6529 pmol/s)
[10] = compound: Cn1ccc2c(c1=O)C(=O)c1nccc3c1c-2nc1ccccc13; test: Competitive inhibition of human topoisomerase 2alpha ATPase activity assessed as Km for ATP hydrolysis with DNA relaxation at 20 uM using supercoiled plasmid DNA as susbtrate after 1 hr by malachite green assay/Michelis-Menten kinetics analysis (reference value: 317.8 to 350.1 microM)
[11] = compound: COc1cc(NC(C)=O)c(O)c2nccc(-c3ccccc3NC(=O)c3ccccc3)c12; test: Competitive inhibition of human topoisomerase 2alpha ATPase activity assessed as Vmax for ATP hydrolysis with DNA relaxation at 5 uM using supercoiled plasmid DNA as susbtrate after 1 hr by malachite green assay/Michelis-Menten kinetics analysis (reference value: 0.652 to 0.6529 pmol/s)
[12] = compound: COc1cc(NC(C)=O)c(O)c2nccc(-c3ccccc3NC(=O)c3ccccc3)c12; test: Competitive inhibition of human topoisomerase 2alpha ATPase activity assessed as Km for ATP hydrolysis with DNA relaxation at 5 uM using supercoiled plasmid DNA as susbtrate after 1 hr by malachite green assay/Michelis-Menten kinetics analysis (reference value: 317.8 to 350.1 microM)

Question: With `CC(=O)Nc1ccc2c(-c3ccccc3)ccnc2c1O` as the molecule, how does the inhibition [1] read?
Answer: 25%

Question: What about the Stability [2] of the same molecule?
Answer: Stable

Question: And the Drug metabolism [3]?
Answer: Metabolite_Notdetected

Question: What about the Drug metabolism [4] of the same molecule?
Answer: Metabolite_Detected

B1: DNA topoisomerase 2-alpha (Homo sapiens), P11388 (protein)
chain: MEVSPLQPVNENMQVNKIKKNEDAKKRLSVERIYQKKTQLEHILLRPDTYIGSVELVTQQMWVYDEDVGINYREVTFVPGLYKIFDEILVNAADNKQRDPKMSCIRVTIDPENNLISIWNNGKGIPVVEHKVEKMYVPALIFGQLLTSSNYDDDEKKVTGGRNGYGAKLCNIFSTKFTVETASREYKKMFKQTWMDNMGRAGEMELKPFNGEDYTCITFQPDLSKFKMQSLDKDIVALMVRRAYDIAGSTKDVKVFLNGNKLPVKGFRSYVDMYLKDKLDETGNSLKVIHEQVNHRWEVCLTMSEKGFQQISFVNSIATSKGGRHVDYVADQIVTKLVDVVKKKNKGGVAVKAHQVKNHMWIFVNALIENPTFDSQTKENMTLQPKSFGSTCQLSEKFIKAAIGCGIVESILNWVKFKAQVQLNKKCSAVKHNRIKGIPKLDDANDAGGRNSTECTLILTEGDSAKTLAVSGLGVVGRDKYGVFPLRGKILNVREASHKQIMENAEINNIIKIVGLQYKKNYEDEDSLKTLRYGKIMIMTDQDQDGSHIKGLLINFIHHNWPSLLRHRFLEEFITPIVKVSKNKQEMAFYSLPEFEEWKSSTPNHKKWKVKYYKGLGTSTSKEAKEYFADMKRHRIQFKYSGPEDDAAISLAFSKKQIDDRKEWLTNFMEDRRQRKLLGLPEDYLYGQTTTYLTYNDFINKELILFSNSDNERSIPSMVDGLKPGQRKVLFTCFKRNDKREVKVAQLAGSVAEMSSYHHGEMSLMMTIINLAQNFVGSNNLNLLQPIGQFGTRLHGGKDSASPRYIFTMLSSLARLLFPPKDDHTLKFLYDDNQRVEPEWYIPIIPMVLINGAEGIGTGWSCKIPNFDVREIVNNIRRLMDGEEPLPMLPSYKNFKGTIEELAPNQYVISGEVAILNSTTIEISELPVRTWTQTYKEQVLEPMLNGTEKTPPLITDYREYHTDTTVKFVVKMTEEKLAEAERVGLHKVFKLQTSLTCNSMVLFDHVGCLKKYDTVLDILRDFFELRLKYYGLRKEWLLGMLGAESAKLNNQARFILEKIDGKIIIENKPKKELIKVLIQRGYDSDPVKAWKEAQQKVPDEEENEESDNEKETEKSDSVTDSGPTFNYLLDMPLWYLTKEKKDELCRLRNEKEQELDTLKRKSPSDLWKEDLATFIEELEAVEAKEKQDEQVGLPGKGGKAKGKKTQMAEVLPSPRGQRVIPRITIEMKAEAEKKNKKKIKNENTEGSPQEDGVELEGLKQRLEKKQKREPGTKTKKQTTLAFKPIKKGKKRNPWSDSESDRSSDESNFDVPPRETEPRRAATKTKFTMDLDSDEDFSDFDEKTDDEDFVPSDASPPKTKTSPKLSNKELKPQKSVVSDLEADDVKGSVPLSSSPPATHFPDETEITNPVPKKNVTVKKTAAKSQSSTSTTGAKKRAAPKGTKRDPALNSGVSQKPDPAKTKNRRKRKPSTSDDSDSNFEKIVSKAVTSKKSKGESDDFHMDFDSAVAPRAKSVRAKKPIKYLEESDEDDLF
Question: With B1 as the molecule, how does the Vmax [5] read?
Answer: 0.646 pmol/s

Question: And the Vmax [6]?
Answer: 0.657 pmol/s

Question: What about the Km [7] of the same molecule?
Answer: 387 µM

Question: What about the Km [8] of the same molecule?
Answer: 518 µM

Question: What about the Vmax [9] of the same molecule?
Answer: 0.65 pmol/s

Question: And the Km [10]?
Answer: 651 µM

Question: And the Vmax [11]?
Answer: 0.65 pmol/s

Question: And the Km [12]?
Answer: 380 µM
